Measurements: ChEMBL document CHEMBL2062453, “Lead optimization through VLAK protocol: new annelated pyrrolo-pyrimidine derivatives as antitumor agents” (2012)

Columns and labels:
Assay type in all cases: functional
MOLT-4 = assay: Cytotoxicity against human MOLT4 cells after 48 hrs by SRB assay; conditions: MOLT-4, 48 h
Procedure, shortened: (§1)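 Five-dose screen, 10-fold or ½-log dilutions, compound stock in DMSO. Cells were in RPMI 1640 with 5% FBS and 2 mM glutamine at 5000–40,000 cells/well, preincubated 24 h, 37 °C, 5% CO₂, with a time-zero plate TCA-fixed. After 48 h drug exposure, cells were TCA-fixed and stained with 0.4% SRB, read at 515 nm. GI50, TGI and LC50 were derived from time-zero, control and test absorbances.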

RPMI-8226 = assay: Cytotoxicity against human RPMI8226 cells after 48 hrs by SRB assay; conditions: RPMI-8226, 48 h; procedure, shortened: as §1
HOP-62 = assay: Cytotoxicity against human HOP62 cells after 48 hrs by SRB assay; conditions: HOP-62, 48 h
Procedure, shortened: (§2)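 NCI 60-cell five-dose screen. Cells grown in RPMI 1640 with 5% FBS and 2 mM glutamine, plated at 5000–40,000 cells/well, and preincubated 24 h at 37 °C in 5% CO2. Time-zero plates fixed with TCA. Five serial dilutions of DMSO stock added, then 48 h exposure. TCA fixation, 0.4% SRB staining, absorbance read at 515 nm. GI50 from [(Ti−Tz)/(C−Tz)]×100 = 50.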

HOP-92 = assay: Cytotoxicity against human HOP92 cells after 48 hrs by SRB assay; conditions: HOP-92, 48 h
Procedure, shortened: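 NCI 60-line five-dose screen. Cells are grown in RPMI 1640 with 5% FBS and 2 mM glutamine, plated at 5000–40,000 cells/well, and preincubated 24 h at 37 °C in 5% CO2. Compound is dissolved in DMSO and given at five concentrations (10-fold or ½-log dilutions) for 48 h. Cells are TCA-fixed (HL-60(TB), suspension: 16% final; HOP92, adherent: 10% final), SRB-stained and read at 515 nm. GI50 comes from [(Ti−Tz)/(C−Tz)]×100 = 50.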

NCI-H226 = assay: Cytotoxicity against human NCI-H226 cells after 48 hrs by SRB assay; conditions: NCI-H226, 48 h; procedure, shortened: as §1
NCI-H23 = assay: Cytotoxicity against human NCI-H23 cells after 48 hrs by SRB assay; conditions: NCI-H23, 48 h; procedure, shortened: as §1
HT-29 = assay: Cytotoxicity against human HT-29 cells after 48 hrs by SRB assay; conditions: HT-29, 48 h; procedure, shortened: as §2
SW-620 = assay: Cytotoxicity against human SW620 cells after 48 hrs by SRB assay; conditions: SW-620, 48 h
Procedure, shortened: (§3)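 NCI 60-panel five-dose screen. Cells in RPMI 1640 with 5% FBS and 2 mM glutamine, plated at 5000–40,000 cells/well and preincubated 24 h at 37 °C under 5% CO2. Five 10-fold or half-log dilutions were added from a DMSO stock for 48 h. Cells were TCA-fixed (SR settled cells: 16% final), SRB-stained and read at 515 nm. GI50 was taken where (Ti−Tz)/(C−Tz)×100 = 50.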

SF-295 = assay: Cytotoxicity against human SF295 cells after 48 hrs by SRB assay; conditions: SF-295, 48 h; procedure, shortened: as §1
SF-539 = assay: Cytotoxicity against human SF539 cells after 48 hrs by SRB assay; conditions: SF-539, 48 h; procedure, shortened: as §1
SNB-75 = assay: Cytotoxicity against human SNB75 cells after 48 hrs by SRB assay; conditions: SNB-75, 48 h; procedure, shortened: as §1
U-251 = assay: Cytotoxicity against human U251 cells after 48 hrs by SRB assay; conditions: U-251, 48 h; procedure, shortened: as §3
LOX IMVI = assay: Cytotoxicity against human LOXIMVI cells after 48 hrs by SRB assay; procedure, shortened: as §2
SK-MEL-28 = assay: Cytotoxicity against human SK-MEL-28 cells after 48 hrs by SRB assay; conditions: SK-MEL-28, 48 h; procedure, shortened: as §1
UACC-62 = assay: Cytotoxicity against human UACC62 cells after 48 hrs by SRB assay; conditions: UACC-62, 48 h; procedure, shortened: as §3
OVCAR-3 = assay: Cytotoxicity against human OVCAR3 cells after 48 hrs by SRB assay; conditions: OVCAR-3, 48 h; procedure, shortened: as §1
OVCAR-8 = assay: Cytotoxicity against human OVCAR8 cells after 48 hrs by SRB assay; conditions: OVCAR-8, 48 h; procedure, shortened: as §1
786-0 = assay: Cytotoxicity against human 786-0 cells after 48 hrs by SRB assay; conditions: 786-0, 48 h; procedure, shortened: as §2
A498 = assay: Cytotoxicity against human A498 cells after 48 hrs by SRB assay; conditions: A498, 48 h; procedure, shortened: as §2
ACHN = assay: Cytotoxicity against human ACHN cells after 48 hrs by SRB assay; procedure, shortened: as §2
RXF 393 = assay: Cytotoxicity against human RXF393 cells after 48 hrs by SRB assay; conditions: RXF 393, 48 h; procedure, shortened: as §1
UO-31 = assay: Cytotoxicity against human UO31 cells after 48 hrs by SRB assay; conditions: UO-31, 48 h; procedure, shortened: as §3
DU-145 = assay: Cytotoxicity against human DU145 cells after 48 hrs by SRB assay; conditions: DU-145, 48 h; procedure, shortened: as §2
MDA-MB-231 = assay: Cytotoxicity against human MDA-MB-231 cells after 48 hrs by SRB assay; conditions: MDA-MB-231, 48 h; procedure, shortened: as §2
BT-549 = assay: Cytotoxicity against human BT549 cells after 48 hrs by SRB assay; conditions: BT-549, 48 h; procedure, shortened: as §2

CSC1=Nc2c(c(C)c(-c3ccccc3)n2CCCCl)C2=NC(=O)CN12
GI50 (MOLT-4): 3.89 µM
LC50 (MOLT-4): > 100 µM
TGI (MOLT-4; read-out: pTGI (converted)): > 100 µM
GI50 (RPMI-8226): 3.72 µM
LC50 (RPMI-8226): > 100 µM
TGI (RPMI-8226; read-out: pTGI (converted)): 66.1 µM
GI50 (HOP-62): 11 µM
LC50 (HOP-62): > 100 µM
TGI (HOP-62; read-out: pTGI (converted)): 63.1 µM
GI50 (HOP-92): 11.5 µM
LC50 (HOP-92): > 100 µM
TGI (HOP-92; read-out: pTGI (converted)): 37.2 µM
GI50 (NCI-H226): 11 µM
LC50 (NCI-H226): 81.3 µM
TGI (NCI-H226; read-out: pTGI (converted)): 29.5 µM
GI50 (NCI-H23): 8.32 µM
LC50 (NCI-H23): > 100 µM
TGI (NCI-H23; read-out: pTGI (converted)): 46.8 µM
GI50 (HT-29): 3.89 µM
LC50 (HT-29): > 100 µM
TGI (HT-29; read-out: pTGI (converted)): 19.5 µM
GI50 (SW-620): 4.79 µM
LC50 (SW-620): > 100 µM
TGI (SW-620; read-out: pTGI (converted)): 53.7 µM
GI50 (SF-295): 4.07 µM
LC50 (SF-295): > 100 µM
TGI (SF-295; read-out: pTGI (converted)): 26.9 µM
GI50 (SF-539): 3.39 µM
LC50 (SF-539): 39.8 µM
TGI (SF-539; read-out: pTGI (converted)): 14.1 µM
GI50 (SNB-75): 2820 nM
LC50 (SNB-75): 67.6 µM
TGI (SNB-75; read-out: pTGI (converted)): 11.7 µM
GI50 (U-251): 3.89 µM
LC50 (U-251): 53.7 µM
TGI (U-251; read-out: pTGI (converted)): 16.2 µM
GI50 (LOX IMVI): 4.17 µM
LC50 (LOX IMVI): 50.1 µM
TGI (LOX IMVI; read-out: pTGI (converted)): 17.4 µM
GI50 (SK-MEL-28): 10.2 µM
LC50 (SK-MEL-28): 63.1 µM
TGI (SK-MEL-28; read-out: pTGI (converted)): 25.1 µM
GI50 (UACC-62): 2090 nM
LC50 (UACC-62): 38 µM
TGI (UACC-62; read-out: pTGI (converted)): 11.5 µM
GI50 (OVCAR-3): 8.32 µM
LC50 (OVCAR-3): > 100 µM
TGI (OVCAR-3; read-out: pTGI (converted)): 36.3 µM
GI50 (OVCAR-8): 16.2 µM
LC50 (OVCAR-8): > 100 µM
TGI (OVCAR-8; read-out: pTGI (converted)): 72.4 µM
GI50 (786-0): 8.51 µM
LC50 (786-0): > 100 µM
TGI (786-0; read-out: pTGI (converted)): 61.7 µM
GI50 (A498): 3.89 µM
LC50 (A498): 53.7 µM
TGI (A498; read-out: pTGI (converted)): 15.1 µM
GI50 (ACHN): 9.55 µM
CC50 (ACHN; read-out: pLC50 (the source's name) (converted)): > 100 µM
TGI (ACHN; read-out: pTGI (converted)): 38 µM
GI50 (RXF 393): 11.2 µM
LC50 (RXF 393): 79.4 µM
TGI (RXF 393; read-out: pTGI (converted)): 29.5 µM
GI50 (UO-31): 10.5 µM
LC50 (UO-31): 77.6 µM
TGI (UO-31; read-out: pTGI (converted)): 28.8 µM
GI50 (DU-145): 11.5 µM
LC50 (DU-145): 61.7 µM
TGI (DU-145; read-out: pTGI (converted)): 26.9 µM
GI50 (MDA-MB-231): 5.62 µM
LC50 (MDA-MB-231): 77.6 µM
TGI (MDA-MB-231; read-out: pTGI (converted)): 24 µM
GI50 (BT-549): 4.9 µM
LC50 (BT-549): > 100 µM
TGI (BT-549; read-out: pTGI (converted)): 35.5 µM
